Laboratory results as given in PMC10464600 (ACS chemical biology, 2022).
Values belong to the molecule of their own block, whether it stands above or below them.

Legend:
[1] = Photophysical properties; assay type: physicochemical
Method in brief: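 Samples were diluted to 1 μM and scanned on a photon-counting fluorometer in a 10 x 4 mm cuvette at 25 °C, with excitation/emission spectra recorded in triplicate. Quantum yield was taken relative to a reference fluorophore standard. Extinction coefficient came from absorbance spectra (10 mm pathlength) at 10, 8, 6, 4 and 2 μM dilutions.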

[2] = test system: 1483 HNSCC cells; assay: Cell imaging assay, fluorescence microscopy; assay type: cell-based
Method in brief: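 1483 HNSCC cells in HBSS/Tyrode's, grown to 50% confluency, given 200 nM probe for 0.25 h at 37 °C, washed three times, imaged (propidium iodide filter, 0.5 s exposure, gain 2) at 0.5 and 3 h post-addition. Intensity read at 586/607 nm. Triplicates; Welch-corrected unpaired t test, error as standard error.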

[3] = test system: ROS in carrageenan-induced inflamed footpad; assay: Chemiluminescence imaging of ROS in carrageenan-induced footpad inflammation; assay type: in vivo, C57BL/6 mice; details: luminol 5 mg/kg i.v.
[4] = target: T1, mCOX-2 (Mus musculus, UniProt Q05769); assay: Purified COX-2 isozyme inhibition, TLC assay with [1-14C]arachidonic acid; assay type: biochemical; details: read-out: IC50, inhibition of COX-2, 14C-arachidonic acid substrate
T1 sequence (Q05769 18-604): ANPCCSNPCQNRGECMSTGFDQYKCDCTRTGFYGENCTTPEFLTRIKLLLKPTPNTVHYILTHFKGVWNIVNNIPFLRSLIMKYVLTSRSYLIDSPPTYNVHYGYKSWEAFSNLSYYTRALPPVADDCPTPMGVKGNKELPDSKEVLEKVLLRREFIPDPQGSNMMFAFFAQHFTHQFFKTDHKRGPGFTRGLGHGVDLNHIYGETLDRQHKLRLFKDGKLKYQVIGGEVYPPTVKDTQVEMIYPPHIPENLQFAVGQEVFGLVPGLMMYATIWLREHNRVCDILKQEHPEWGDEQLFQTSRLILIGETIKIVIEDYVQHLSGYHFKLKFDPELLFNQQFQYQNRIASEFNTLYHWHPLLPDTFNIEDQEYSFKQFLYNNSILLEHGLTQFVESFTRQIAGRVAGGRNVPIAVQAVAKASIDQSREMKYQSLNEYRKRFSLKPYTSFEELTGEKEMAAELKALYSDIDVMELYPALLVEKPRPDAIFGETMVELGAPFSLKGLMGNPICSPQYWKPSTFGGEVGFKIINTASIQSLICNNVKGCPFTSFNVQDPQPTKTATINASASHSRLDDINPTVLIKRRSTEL

[5] = target: T2, COX-2 in 1483 HNSCC cells (Homo sapiens, UniProt P35354); assay: Cell-based COX-2 inhibition assay in intact 1483 HNSCC cells; details: read-out: IC50, cellular COX-2 inhibition
T2 sequence (P35354 18-604): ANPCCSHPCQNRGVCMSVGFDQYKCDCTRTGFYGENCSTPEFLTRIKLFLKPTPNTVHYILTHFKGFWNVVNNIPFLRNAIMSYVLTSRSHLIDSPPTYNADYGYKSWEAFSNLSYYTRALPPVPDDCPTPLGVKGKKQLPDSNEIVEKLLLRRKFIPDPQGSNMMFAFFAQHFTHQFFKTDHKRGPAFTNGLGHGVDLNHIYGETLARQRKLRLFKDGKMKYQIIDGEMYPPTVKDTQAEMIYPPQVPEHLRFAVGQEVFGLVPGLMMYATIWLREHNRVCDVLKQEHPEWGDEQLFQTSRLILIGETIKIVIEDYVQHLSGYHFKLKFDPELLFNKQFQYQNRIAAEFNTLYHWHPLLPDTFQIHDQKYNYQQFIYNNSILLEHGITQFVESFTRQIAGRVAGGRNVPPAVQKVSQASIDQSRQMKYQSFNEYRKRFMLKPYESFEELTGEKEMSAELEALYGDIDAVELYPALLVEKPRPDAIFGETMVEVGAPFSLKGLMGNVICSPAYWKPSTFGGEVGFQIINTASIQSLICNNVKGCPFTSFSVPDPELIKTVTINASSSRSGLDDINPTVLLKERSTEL

[6] = In vivo pharmacokinetic assay, plasma concentration by LC-MS; details: CD-1 mice, 10 mg/kg i.p.
[7] = test system: COX-2 and ROS in carrageenan-induced inflamed footpad; assay: Fluorescence imaging of carrageenan-induced footpad inflammation; assay type: in vivo, C57BL/6 mice
[8] = 200 nM, 1483 HNSCC cells, after washout

Molecule: Cc1ccc(-c2cc(C(F)(F)F)nn2-c2ccc(S(N)(=O)=O)cc2)cc1 [celecoxib, reference compound]
effect of preincubation on fluorocoxib Q-H labeling of 1483 HNSCC cells ([2]; pretreatment before fluorocoxib Q-H): blocked

Molecule: Nc1cccc2c(=O)[nH][nH]c(=O)c12 [luminol]
fold luminescence, inflamed versus control footpads [3]: 12 fold | chemiluminescence emission in inflamed footpads (mean ± sd) ([3]; 6 h after carrageenan, n = 8, p < 0.0004): 1251.5 ± 94.9

More lines, main results first:

extinction coefficient (ε) ([1]; at 579 nm): 45 mM⁻¹ cm⁻¹ | quantum yield (Φfl) ([1]; at 602 nm, FA used as standard for comparison): 0.93
Molecule: COc1ccc2c(c1)c(CC(=O)NCCCCNC(=O)c1ccc(C3=c4cc5c6c(c4Oc4c3cc3c7c4CCCN7CCC3)CCC[N+]=6CCC5)c(C(=O)O)c1)c(C)n2C(=O)c1ccc(Cl)cc1 [FA, fluorocoxib A, reference compound]

IC50 [4]: 330 nM | IC50 [5]: 280 nM | extinction coefficient (ε) ([1]; at 586 nm): < 0.4 mM⁻¹ cm⁻¹ | quantum yield (Φfl) ([1]; at 607 nm): < 0.19 | plasma half-life [6]: exceeds 24 h
Molecule: fluorocoxib Q [FQ]
fold increase in fluorescence, inflamed over non-inflamed footpads ([7]; 5 mg/kg i.p., imaging 24 h post-injection, average): 9 fold | fluorescence in inflamed footpad (mean ± sd) ([7]; 5 mg/kg i.p., imaging 24 h post-injection, n = 8, p < 0.001): 7.84x10^8 ± 1.25x10^8 | background signal in non-inflamed footpad ([7]; wild-type C57BL/6 mice, FQ versus CF3-FA): extremely low background signal | cell fluorescence at 0.5 h post-addition [2, 8]: low fluorescence intensity | cell fluorescence at 3 h post-addition [2, 8]: strong fluorescence

IC50 [4]: 240 nM | IC50 [5]: 260 nM | extinction coefficient (ε) ([1]; at 586 nm): 44 mM⁻¹ cm⁻¹ | quantum yield (Φfl) ([1]; at 607 nm): 0.90
Molecule: fluorocoxib Q-H [FQ-H]
fluorescence labeling of 1483 HNSCC cells ([2]; fluorocoxib Q-H alone, after repetitive washing): strong perinuclear fluorescence
